Columns and labels:
[1] = tested on: Human immunodeficiency virus 1; assay: Effective concentration against HIV-1(IIIB) replication in MT-4 cells; format: functional, organism-based; conditions: Human immunodeficiency virus 1, MT4
Outline: (§1)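 MT-4 cells were infected with HIV-1 (III_B) or HIV-2 (ROD) at MOI 0.01 (100 CCID₅₀), or mock-infected, run in parallel. Cells were exposed to various compound concentrations and grown 5 days, then viable cells were counted by MTT colorimetry. EC₅₀ protects 50% of infected cells from cytopathicity; CC₅₀ cuts mock-infected viability by 50%. Values are averages of several experiments.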

[2] = tested on: MT4; assay: Concentration required to reduce the viability of mock infected cells by 50%; format: functional; conditions: Homo sapiens; outline: as §1
[3] = tested on: Human immunodeficiency virus 2; assay: Effective concentration against HIV-2(ROD) replication in MT-4 cells; format: functional, organism-based; conditions: Human immunodeficiency virus 2, MT4; outline: as §1
[4] = pKa was reported; format: physicochemical
Outline: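 Potentiometric titration: a 0.1 mM aqueous solution with 4 equiv HClO₄ at 25 °C, I = 0.1 M (NaClO₄), was titrated with 0.1 M NaOH. The electrode was calibrated with pH 4.00 and 7.00 buffers. UV spectra (400–200 nm, 1 cm path) were also taken at 0.17 mM across pH 1–7, with pH set by HClO₄ in 0.1 M NaClO₄.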

| Compound | EC50 [1] | CC50 [2] | EC50 [3] | pKa [4] |
| --- | --- | --- | --- | --- |
| c1cc(CN2CCCNCCNCCCNCC2)cc(CN2CCCNCCNCCCNCC2)n1 | 16400 nM | 17000 nM | 16400 nM |  |
| c1ccc(-c2cc(CN3CCCNCCNCCCNCC3)cc(CN3CCCNCCNCCCNCC3)n2)cc1 | 39.8 nM | > 203000 nM | 20 nM |  |
| c1ncc(CN2CCCNCCNCCCNCC2)nc1CN1CCCNCCNCCCNCC1 | 26.1 nM | > 203000 nM | 17.4 nM |  |
| c1cc(CN2CCCNCCNCCCNCC2)ncc1CN1CCCNCCNCCCNCC1 | 908 nM | 18000 nM | 2190 nM |  |
| c1nc(CN2CCCNCCNCCCNCC2)cnc1CN1CCCNCCNCCCNCC1 | 139000 nM | > 203000 nM | 106000 nM |  |
| c1cc(CN2CCCNCCNCCCNCC2)nc(CN2CCCNCCNCCCNCC2)c1 | 24.5 nM | > 409000 nM | 65.4 nM |  |
| c1ncc(CN2CCCNCCNCCCNCC2)cc1CN1CCCNCCNCCCNCC1 | 31.6 nM | > 395000 nM | 71 nM |  |
| c1cc(CN2CCCNCCNCCCNCC2)cc(CN2CCCNCCNCCCNCC2)c1 |  | > 421000 nM |  |  |
| O=C(O)c1cc(CN2CCCNCCNCCCNCC2)ccc1CN1CCCNCCNCCCNCC1 | > 200000 nM | > 200000 nM | > 200000 nM |  |
| c1ccc(C2CCNCCNCCCNCCN2)nc1 (centres undefined) |  |  |  | < 3 |
| O=C(O)c1cc(CN2CCCNCCNCCCNCC2)cc(CN2CCCNCCNCCCNCC2)c1 | > 203000 nM | > 200000 nM | > 203000 nM |  |
| c1ccc2c(CN3CCCNCCNCCCNCC3)cc(CN3CCCNCCNCCCNCC3)nc2c1 | 3770 nM | > 419000 nM | 4270 nM |  |
| COC(=O)c1cc(CN2CCCNCCNCCCNCC2)ccc1CN1CCCNCCNCCCNCC1 | 682 nM | > 198000 nM | 590 nM |  |
| c1ccc(-c2cc(CN3CCCNCCNCCCNCC3)cc(CN3CCCNCCNCCCNCC3)c2)cc1 |  | > 198000 nM |  |  |
| Nc1cc(CN2CCCNCCNCCCNCC2)cc(CN2CCCNCCNCCCNCC2)c1 | 46.8 nM | > 194000 nM | 39 nM |  |
| c1ccc2c(CN3CCCNCCNCCCNCC3)cc(CN3CCCNCCNCCCNCC3)cc2c1 | 157 nM | 207000 nM | 78.6 nM |  |
| c1ccc(CCC2CNCCNCCCNCCNC2)nc1 |  |  |  | 5.32 |
| Oc1cccnc1C1CCNCCNCCCNCCN1 (centres undefined) |  |  |  | 3.6 |
| Nc1cc(CN2CCCNCCNCCCNCC2)ccc1CN1CCCNCCNCCCNCC1 | 187 nM | > 179000 nM | 93.4 nM |  |
| c1cc(CN2CCCNCCNCCCNCC2)ccc1CN1CCCNCCNCCCNCC1 [PLERIXAFOR] |  | > 421000 nM | 5.9 nM |  |

Source: ChEMBL document CHEMBL1129236, “Synthesis and structure-activity relationships of phenylenebis(methylene)-linked bis-tetraazamacrocycles that inhibit human immunodeficiency virus replication. 2. Effect of heteroaromatic linkers on the activity of bicyclams” (J Med Chem, 1996)
